Screening results deposited in PubChem BioAssay by several laboratories.
Only some compounds are listed: those with a hit (about 6.8% of all), similar ones and a draw of the others.
Her2 expr inh – inhibitors of human Her2 kinase expression; P04626; SKBR-3 HER2 protein level, AlphaScreen, 18-24 h; hits give low values; HER2 level % of control, % at 10 µM; hit rate 0.69% among 65,000; AID 645;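 active means HER2 level under 5% of the carrier-only control; inconclusive means no clear call, values can overlap the other calls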;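 further: 100% = DMSO carrier and 0% = 500 nM PU-H71 HSP90 inhibitor; lower value means stronger loss of Her2 protein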
DUSP1 inh – blocks human MKP-1 phosphatase activity; inhibition, %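 (compounds tested at a single concentration somewhere between 10 and 100 µM)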; recombinant MKP-1, OMFP hydrolysis fluorescence; hit rate 0.15% among 65,000;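 active means inhibition above about 50%, limit read from the data; inconclusive means inhibition over screen mean plus 3 SD, below that limit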;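 further: 0% = DMSO max control wells and 100% = wells with enzyme stopped by NaOH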
Target sequence (P28562 whole entry, looked up): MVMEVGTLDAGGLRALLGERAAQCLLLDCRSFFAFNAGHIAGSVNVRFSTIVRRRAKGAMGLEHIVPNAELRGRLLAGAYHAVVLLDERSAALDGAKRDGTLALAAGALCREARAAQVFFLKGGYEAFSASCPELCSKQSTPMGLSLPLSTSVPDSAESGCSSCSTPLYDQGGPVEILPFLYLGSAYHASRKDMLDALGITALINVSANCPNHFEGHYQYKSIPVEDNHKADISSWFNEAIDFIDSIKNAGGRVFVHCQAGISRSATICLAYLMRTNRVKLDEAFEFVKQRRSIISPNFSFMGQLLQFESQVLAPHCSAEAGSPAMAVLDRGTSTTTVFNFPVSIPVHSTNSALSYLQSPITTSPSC
Cdc25B block – inhibitors of human Cdc25B phosphatase; P30305; inhibition, %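 (compounds tested at 10 µM final in the well)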; hit rate 0.1% among 65,000; recombinant Cdc25B, OMFP fluorescence Ex485/Em525; AID 368; in the data active means inhibition above about 50%
M1 antag – blocks the rat M1 muscarinic receptor response to acetylcholine. B-score at 10 µM. P08482. hit rate 3.4% among 64,000. CHO-M1 cells, Fluo-4 calcium, ACh EC80 antagonist mode; hits give low values;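 active means calcium fluorescence response, raw or row-and-column corrected B-score, differing from the plate sample mean either way at a set confidence level, mostly lower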
HEK293 NFkB inh – lowers PMA/ionomycin-induced NF-kB signal in HEK293 cells; inhibition, % at 3 µM; HEK-293 NF-kB luciferase reporter, luminescence; hit rate 0.21% among 62,000;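 active means inhibition above the mean of all tested compounds plus 3 SD, cut at about 40% in these data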;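 further: 0% = stimulated DMSO wells and 100% = 10 µM reference inhibitor 5653914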
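System – HEK-293 cells with stable firefly luciferase reporter driven by four HIV NF-kB elements · Doses – one dose, 3 µM · Schedule – 1 h compound pre-incubation, 16 h PMA/ionomycin at 37 °C · Technique – luminescence from luciferase substrate reagent · Measure – percent inhibition normalized per plate to DMSO and reference-inhibitor controls · Replicates – tested once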
M1 ag – M1 muscarinic receptor agonism; AID 626; hit rate 3% among 64,000; CHO-M1 cells, Fluo-4 calcium fluorescence, agonist mode; hits give high values; B-score at 10 µM;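 active means fluorescence rise, raw or as B-score row- and column-corrected plate score, outside the 99.7% band of its plate's samples, either direction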
The depositor's hits bear a star; ? = inconclusive; . = not tested or not shown.

SMILES	Her2 expr inh	DUSP1 inh	Cdc25B block	M1 antag	HEK293 NFkB inh	M1 ag
N=c1c2c3c(sc2ncn1CCN1CCOCC1)CCCCC3	91	-1	-5	-0.79	23	0.057
O=C(CCCCCN1C(=O)CCC1=O)NCc1ccccc1	84	-4	-7	2.1*	17	-1.3
CN(C)CCOc1nc(-c2ccccc2)nc2c1oc1ccccc12	37	-2	-21	.	12	.
O=S(=O)(CC(CN1CCCC1)N1CCCC1)c1ccc2ccccc2c1 (configuration not stated)	-13*	0	-8	1.1	32	0.17
CCCS(=O)(=O)N1CCCC(C(=O)NCCCN(C)c2ccccc2)C1 (configuration not stated)	86	6	8	-1.6	2	0.031
O=C(NCc1cccs1)c1nc2c(nnn2Cc2ccccc2Cl)c(=O)[nH]1	0.0*	37	1	.	53*	.
O=S(=O)(Nc1nc2ccccc2nc1Nc1ccc2c(c1)OCCO2)c1cccs1	123	35	14	0.0058	16	0.022
CCOC(=O)CN=C1CC(C)(C)CC2=C1Sc1ncnc(N(C)C)c1N2	98	-14	-9	-1.4	6	8.2*
Cc1cc(C)n(-c2cc(-c3ccccc3)nc(C)n2)n1	65	3	-13	0.17	17	1.8
COc1cccc(N2CCN(C3CC(=O)N(c4cccc(Cl)c4)C3=O)CC2)c1 (configuration not stated)	89	-16	92*	-0.022	.	0.15
Cc1ccc(C)c(N2CCN(C(=O)c3ccc(NS(=O)(=O)c4c(C)noc4C)cc3)CC2)c1	103	?	8	2.2*	16	0.09
CCn1c2ccccc2c2cc(C3C(C#N)=C(N)Oc4n[nH]c(COC)c43)ccc21 (configuration not stated)	-24*	38	-7	0.51	21	-0.2
N#Cc1ccc(NC(=O)c2cc3cc4c5c(c3oc2=N)CCCN5CCC4)cc1	76	1	1	0.19	-3	166*
C=CCn1c(SCC(=O)/C(C#N)=C(\C)N)nnc1C1CCCCC1	104	8	3	0.59	9	0.06
COc1ccc(C2C(C(=O)N3CCN(C)CC3)c3ccccc3C(=O)N2C2CCCCC2)cc1 (configuration not stated)	124	10	5	-0.59	1	0.091
CCN(CC)c1ccc(-c2nn3c(-c4ccccc4OC)nnc3s2)cc1	25	35	-38	0.2	58*	0.21
CCOCc1nnc(NC(=O)c2cccs2)s1	79	6	3	2.1*	13	0.95
CCOC(=O)N1CCN(C(=O)c2cnn(-c3ccccc3)c2NC(=O)c2ccccc2F)CC1	121	-1	-1	-0.31	-1	0.3
Cc1nnc(SCCn2c(N3CCC(Cc4ccccc4)CC3)nc3c2c(=O)[nH]c(=O)n3C)s1	109	17	-14	-0.76	5	-0.62
Cc1sc(NC(=O)c2ccco2)nc1-c1ccc2c(c1)CC(C)N2C(=O)C1CC1 (configuration not stated)	17	32	-2	-3.6*	7	14*
N#CCCS(=O)(=O)c1nnnn1-c1ccccc1	-1.1*	-45	-3	0.51	34	0.31
C(=N/n1c2ccccc2c2ccccc21)/c1ccco1	1.7*	3	-15	0.15	12	0.21
CCCCCn1c(CN2CCCCC2CC)nc2c1c(=O)n(C)c(=O)n2C (configuration not stated)	-17*	11	4	-0.72	15	0.46
CCn1c(=O)cc(SCC(=O)N2CCCCC2)c2ccccc21	94	7	-5	-0.27	28	0.38
CCOC(=O)c1ccccc1NC(=O)CSc1ncc(C(=O)OCC)c(N)n1	104	40	0	0.023	5	-1.4
SMILES	Her2 expr inh	DUSP1 inh	Cdc25B block	M1 antag	HEK293 NFkB inh	M1 ag
CCC(C(=O)Nc1cc(C)nn1-c1nc(C)cc(C)n1)c1ccccc1 (configuration not stated)	76	33	66*	0.28	15	1.2
COc1ccccc1Cn1c(=O)c2ccccc2n2c(SCC(=O)N3CCCCC3)nnc12	8	33	-6	-0.058	18	-0.055
COC(=O)[C@H](C)NC(=O)Nc1ccc(S(N)(=O)=O)cc1	79	18	8	1.6*	7	0.41
COc1cc(NS(=O)(=O)c2ccc(C)cc2)c2ncccc2c1	-5.2*	-5	-9	-0.24	4	0.22
Cc1ccnc(N2CCC(C(=O)Nc3cccc(C(F)(F)F)c3)CC2)n1	81	8	10	0.054	15	0.88
CCn1c2ccccc2c2nnc(SCc3cc(=O)n4ccsc4n3)nc21	100	20	-11	0.16	8	-0.54
CCC(C)C(NS(=O)(=O)c1ccc(C)cc1)C(=O)NCCN1CCOCC1 (configuration not stated)	112	2	-6	.	-2	.
O=C(O)CCC(=O)N1CCc2cc(S(=O)(=O)N3CCC(Cc4ccccc4)CC3)ccc21	79	42	1	0.99	2	-0.4
Nc1nc2n(n1)C(c1cccs1)CC(c1ccc(Br)cc1)N2 (configuration not stated)	-20*	11	-14	0.62	.	-0.71
c1ccc(CN2CCC3(CC2)Nc2ccccc2CO3)cc1	120	2	-7	-2.8*	3	17*
COc1ccccc1N1CCN(c2nc3ccccc3nc2C(C#N)C(=O)OC(C)C)CC1 (configuration not stated)	106	-12	-7	-1.6	20	1.1
O=C(O)CCC(=O)OCC1CCCO1 (configuration not stated)	117	-4	3	0.11	3	-1.1
COc1ccc(C2CC(c3ccc(Br)cc3)Nc3nc(N)nn32)cc1 (configuration not stated)	93	20	-5	0.88	-2	-1.8
Cc1nn(Cc2ccccc2Cl)c(C)c1C(=O)Nc1nnc(C2CC2)s1	80	17	-10	-0.098	52*	0.028
COc1ccc(C2CNC(=O)C2)cc1OC1CCCC1 (configuration not stated)	93	-4	-10	-0.24	.	-0.41
CCOC(=O)c1sc2nc(N3CCOCC3)c3c(c2c1N)CC(C)(C)N(C)C3	.	.	.	-1.1	4	1.3
NS(=O)(=O)c1ccc(CCNC(=O)COC(=O)C2CCCN2C(=O)c2cccs2)cc1 (configuration not stated)	112	30	-11	-0.83	6	-0.83
O=C(CCN1CCN(c2ccc(Cl)cc2)CC1)Nc1ccccc1F	89	5	-8	2.1*	-6	0.03
Cc1occc1-c1nnc(SCC(=O)N2CCN(c3ccccc3F)CC2)n1C	86	0	-15	-0.35	3	0.73
CC(=O)C1C(c2ccc(F)c(F)c2)NC(=O)NC1(O)C(F)(F)F (configuration not stated)	89	-11	-10	-0.1	0	0.32
CC(C)Cc1nc2oc3c(N4CCN(CCO)CC4)ncnc3c2c2c1CCCC2	-3.6*	24	-4	-0.04	17	0.29
O=c1c2c3nc4ccccc4nc3n(-c3ccc4c(c3)OCCO4)c2ncn1CC1CCCO1 (configuration not stated)	90	-27	-3	-1.8*	-2	-0.013
O=C(NCCN1CCCCCC1)c1ccc(N2CCCC2=O)cc1	75	-4	12	2.3*	11	-1.1
Cc1cc2nc(-c3ccc(SCC(=O)N4CCN(C(=O)c5ccco5)CC4)nc3)[nH]c2cc1C	88	41	14	-0.58	-10	0.59
